One block for each compound: values may come before it.
Columns and labels:
Type in all cases: functional, cell-based
[1] = tested on: HEp-2; experiment: Cytotoxicity of compound against growth of human Hep2 cell line
Procedure, shortened: (§1)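 MTT dye-conversion assay. Cells kept in monolayer at 37 °C in humidified 5% CO2, trypsinized, seeded at 5 × 10³ cells/well and grown 24 h. Then treated 96 h with exponentially increasing drug concentrations in 10% FBS; compound stocks in DMSO. MTT (5 mg/mL in PBS) added for 3 h at 37 °C. Medium replaced with DMSO and OD read at 570 nm.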

[2] = tested on: MIA PaCa-2; experiment: Inhibitory concentration of compound against growth of human Mia-Paca cell line; procedure, shortened: as §1
[3] = tested on: HEp-2; experiment: Inhibitory concentration of compound against growth of human Hep2 cell line; procedure, shortened: as §1
[4] = tested on: BXPC-3; experiment: Inhibitory concentration of compound against growth of human BxPC3 cell line; procedure, shortened: as §1
[5] = tested on: SNU-308; experiment: Inhibitory concentration of compound against growth of human SNU-308 cell line; Resistant; procedure, shortened: as §1
[6] = tested on: HN006 cell line; experiment: Inhibitory concentration of compound against growth of human HN006 cell line; Resistant; procedure, shortened: as §1
[7] = tested on: HEp-2; experiment: Inhibitory concentration of compound against growth of human Hep2 cell line; Resistant; procedure, shortened: as §1
[8] = tested on: HuCCT-1; experiment: Inhibitory concentration of compound against growth of human HuCCT-1 cell line; Resistant; procedure, shortened: as §1
[9] = tested on: MIA PaCa-2; experiment: Inhibitory concentration of compound against growth of human MIA PaCa cell line; Resistant; procedure, shortened: as §1
[10] = tested on: PANC-1; experiment: Inhibitory concentration of compound against growth of human Panc-1 cell line; Resistant; procedure, shortened: as §1
[11] = tested on: BXPC-3; experiment: Inhibitory concentration of compound against growth of human BxPC3 cell line; Resistant; procedure, shortened: as §1
[12] = tested on: A-431; experiment: Inhibitory concentration of compound against growth of human A431 cell line; Resistant; procedure, shortened: as §1

SMILES: Cc1cc(NC(=O)N(C)C(=O)c2ccccc2N)ccc1Oc1ncc(Br)cn1
IC50 [1]: 5000 nM

IC50 [2]: 1000 nM | IC50 [4]: 1000 nM
SMILES: CNc1ccccc1C(=O)NC(=O)Nc1ccc(Oc2ncc(Br)cn2)c(C)c1
IC50 [3]: 1000 nM

SMILES: Cc1cc(NC(=O)N(C)C(=O)c2ccccc2NC(=O)N(C)C(=O)c2ccccc2N)ccc1Oc1ncc(Br)cn1
IC50 [1]: 5000 nM

SMILES: CNc1ccccc1C(=O)N(C)C(=O)Nc1ccc(Oc2ncc(Br)cn2)c(C)c1
Activity [5]: Resistant | Activity [6]: Resistant | Activity [7]: Resistant | Activity [8]: Resistant | Activity [9]: Resistant | Activity [10]: Resistant | Activity [11]: Resistant | Activity [12]: Resistant

Source: ChEMBL document CHEMBL1147559, “Synthesis and antitumor evaluation of benzoylphenylurea analogs” (Bioorg Med Chem Lett, 2004)
